Diaph act CS: activates diaphorase or chemically reduces, flagging diaphorase assay artifacts; activation factor at 20 µM; Diaphorase/resazurin coupled assay, resorufin fluorescence, 16 min; hits give high values; 1 = vehicle wells, 0 = NADH-free wells; hit rate 0.005% among 190,000;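 active = diaphorase activity raised at least twofold by the compound at 20 µM; inactive = activation factor below 2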
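Assay system: bacterial diaphorase enzyme (C. kluyveri) / Input: enzyme 0.07 U/mL final / Medium: 50 mM HEPES pH 7.4 with 4.542 mM MgCl2, 0.005% Tween 20 / Doses: single compound dose of 20 µM, 1% DMSO final / Incubation: 16 min enzyme reaction, ambient temperature / Signal: fluorescence, excitation 544 nm and emission 590 nm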
HKDC1 inhibitor: HKDC1 (human) hexokinase inhibition | Q2TB90 | recombinant HKDC1, G6PDH/diaphorase resazurin coupled fluorescence | inhibition, % at 20 µM | hit rate 0.16% among 340,000;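 active = inhibition above about 35% when tested at 20 µM, limit read from the data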;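 also: plate controls were DMSO wells with enzyme for no effect and DMSO wells lacking enzyme for full effect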
Target sequence (Q2TB90 whole entry, looked up): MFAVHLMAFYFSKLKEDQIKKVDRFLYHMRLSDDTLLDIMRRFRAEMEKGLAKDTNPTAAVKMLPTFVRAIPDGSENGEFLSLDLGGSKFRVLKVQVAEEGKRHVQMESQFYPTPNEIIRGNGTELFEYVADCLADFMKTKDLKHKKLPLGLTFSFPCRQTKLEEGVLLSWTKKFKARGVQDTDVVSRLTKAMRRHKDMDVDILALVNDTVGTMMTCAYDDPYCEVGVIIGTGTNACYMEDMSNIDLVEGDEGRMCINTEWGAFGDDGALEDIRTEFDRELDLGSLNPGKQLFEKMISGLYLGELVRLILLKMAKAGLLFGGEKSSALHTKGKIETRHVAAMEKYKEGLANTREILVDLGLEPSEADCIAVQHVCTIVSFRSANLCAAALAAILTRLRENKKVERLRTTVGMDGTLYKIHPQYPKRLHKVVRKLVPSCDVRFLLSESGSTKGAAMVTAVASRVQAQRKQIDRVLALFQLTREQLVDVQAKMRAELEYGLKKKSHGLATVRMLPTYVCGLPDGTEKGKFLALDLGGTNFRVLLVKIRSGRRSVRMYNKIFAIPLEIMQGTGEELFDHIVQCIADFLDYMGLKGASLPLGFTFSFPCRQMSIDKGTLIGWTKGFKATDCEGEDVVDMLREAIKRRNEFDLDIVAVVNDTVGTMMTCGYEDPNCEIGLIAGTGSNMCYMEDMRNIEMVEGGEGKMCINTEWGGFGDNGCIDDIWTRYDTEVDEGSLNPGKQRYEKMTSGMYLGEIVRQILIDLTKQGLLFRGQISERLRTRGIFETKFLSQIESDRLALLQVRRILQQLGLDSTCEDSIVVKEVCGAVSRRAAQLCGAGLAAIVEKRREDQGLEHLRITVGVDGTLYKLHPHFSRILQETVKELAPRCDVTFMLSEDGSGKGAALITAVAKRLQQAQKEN
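Assay system: in-house recombinant HK5 (HKDC1) enzyme. Input: HKDC1 at 5 µg/mL. Medium: Tris pH 8.0 buffer with MgCl2, Tween-20, BSA, BME. Dosing: single 20 µM dose. Schedule: 90 min reaction incubation at room temperature, dark. Signal: resazurin-to-resorufin fluorescence via G6PDH and diaphorase coupling, 525/613 nm. Controls: DMSO-enzyme wells negative, buffer-substituted wells positive.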
Arbovirus inh: blocks arbovirus infection; arbovirus infection cell-based antiviral screen; inhibition, % at 10 µM; hit rate 0.37% among 200,000; in the data active = inhibition above about 30%
Diaphorase inh: diaphorase inhibition or chemical oxidation counter-screen; diaphorase resazurin-to-resorufin fluorescence, NADH, 16 min; bacterial (C. kluyveri) enzyme, not human; inhibition, % at 20 µM; hit rate 0.69% among 190,000;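 active = primary screen inhibition at 20 µM above a set limit, cut at about 50% in these data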;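 also: plate controls were DMSO with full reaction for no effect and wells lacking NADH for full effect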
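Test system: Clostridium kluyveri diaphorase enzyme / Quantity: diaphorase at 0.14 U/mL in enzyme working solution / Incubation: 16-min room-temperature incubation before reading / Benchmarks: NADH-free wells as positive control, DMSO-only neutral wells / Signal: resorufin fluorescence 544/590 nm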
G6PDH counter: counter-screen for G6PDH assay hits: L. mesenteroides G6PDH inhibition; Purified L. mesenteroides G6PDH, diaphorase/resazurin coupled fluorescence, 45 min; inhibition, % at 5 µM; hit rate 0.12% among 200,000; in the data active = inhibition above about 50%
Numbers without * were called inactive; . = not tested or not shown. An excerpt weighted towards active compounds, which were near 0.74% of everything screened.

SMILES | Diaph act CS | HKDC1 inhibitor | Arbovirus inh | Diaphorase inh | G6PDH counter
CCOC(=O)c1c(C)nc2c(c1-c1cc(OC)ccc1OC)C(=O)c1ccccc1-2 | 0.8 | 0 | -1 | 23 | -8
Cc1ccc(C)c(N2CCN(C(=O)Cc3ccc(-n4c(=O)[nH]c5ccsc5c4=O)cc3)CC2)c1 | 1 | -14 | 36* | 2 | 20
Cc1cc(C)c2oc(C(=O)N(Cc3cccs3)C3CCS(=O)(=O)C3)cc(=O)c2c1 (stereo not drawn) | . | 3 | . | . | .
CC1=CC(=O)C(C(C)=Nc2cccc(Cl)c2)C(=O)O1 (stereo not drawn) | . | -5 | . | . | .
Cn1nc(-c2ccc(Cl)cc2)nc2c(=O)n(C)c(=O)nc1-2 | 1.4 | . | -31 | -35 | 61*
Cc1ccc(S(=O)(=O)N2CCOCC2)cc1NC(=O)COC(=O)C1COc2ccccc2O1 (stereo not drawn) | 0.9 | -4 | -5 | 15 | 3
O=c1sc2ccccc2n1COc1ccccc1 | 0.3 | -4 | . | 70* | 0
CCCN(CCC)C(=O)CSc1nc2c(sc(=S)n2-c2ccc(OCC)cc2)c(=O)[nH]1 | 0.2 | -4 | 42* | 80* | -4
O=C(COC(=O)c1n[nH]c(=O)c2ccccc12)Nc1cccc(S(=O)(=O)N2CCOCC2)c1 | . | -3 | . | . | .
COc1ccc(C(=O)Nc2cc(Cl)ccc2C(=O)O)cc1 | 0.9 | 6 | 47* | 10 | -1
CSc1nnc(-c2ccco2)c(-c2ccco2)n1 | 0.4 | 15 | 10 | 61* | 27
CC(C)(C)OC(=O)NCCOC(=O)c1[nH]cnc1C(=O)NCc1ccccc1 | . | -4 | . | . | .
COc1ccc(-c2[nH]c(-c3ccc(C)cc3)nc2SCC(=O)Nc2nccs2)cc1 | 0.8 | -11 | 19 | 16 | -52
CC(=O)Nc1nc(SCCCc2ccccc2)n[nH]1 | 0.9 | 2 | 6 | 9 | 4
Cc1ccc(NC2=CC(=O)C(=O)c3ccccc32)cc1 | 0.8 | 27 | -36 | 20 | 46
COc1cc2c(cc1OC)CN(C1CCC(C(C)(C)C)CC1)CC2 (stereo not drawn) | . | 3 | . | . | .
COc1ccccc1COC(=O)c1ccc(S(=O)(=O)N2CCOCC2)cc1 | . | -1 | . | . | .
O=c1[nH]c2ccc(N=Cc3c(O)ccc4cc(Br)ccc34)cc2[nH]1 | 0.4 | 8 | 25 | 55* | 8
O=[N+]([O-])c1cc(Cl)c2cccnc2c1O | 0.6 | 6 | -14 | 40 | 46
CSc1ccccc1NC(=O)CN(C)Cc1ccc(Br)cc1 | 0.8 | -5 | 10 | 24 | -18
CNCc1ccccc1Sc1ccc(O)c(O)c1 | 0.4 | 11 | -15 | 63* | 50*
CCC(Nc1ccc(OC)cc1)C(=O)N/N=C/c1ccc([N+](=O)[O-])cc1 (stereo not drawn) | 0.9 | -8 | 4 | 12 | 2
Oc1ccc(Br)cc1-c1nc2cnccn2c1NC1CCCC1 | 0.8 | 5 | 62* | 21 | -30
Cc1noc(C)c1COc1cccc(C(=O)N(C)Cc2cccs2)c1 | . | -5 | . | . | .
Cc1c(Br)cnn1C(C)C(=O)N1CCN(c2ccccc2F)CC1 (stereo not drawn) | . | 0 | . | . | .
SMILES | Diaph act CS | HKDC1 inhibitor | Arbovirus inh | Diaphorase inh | G6PDH counter
Cc1ccc2c(c1)c1c(n2CC(O)Cn2c(C)nc3ccccc32)C(=O)CCC1 (stereo not drawn) | 0.8 | 0 | 37* | 24 | -22
C=CCN(CC=C)c1ncnc2[nH]ncc12 | . | -6 | . | . | .
Cc1cc(C)c(NC(=S)NC(=O)c2ccc(-c3ccccc3)cc2)c(C)c1 | 0.9 | 1 | 30* | 11 | -17
Cc1[nH]c2ccccc2c1C(C[N+](=O)[O-])c1ccco1 (stereo not drawn) | 0.5 | 9 | -6 | 51* | 2
Cc1cccc(-c2nn(-c3ccccc3)cc2C(=O)N2CCN(C3CCS(=O)(=O)C3)CC2)c1 (stereo not drawn) | . | -4 | . | . | .
CN(c1ccccc1)S(=O)(=O)c1cccc(NS(=O)(=O)c2ccc(/C=C/C(=O)O)cc2)c1 | 0.4 | 1 | 10 | 59* | 10
Oc1ccc(N=Cc2ccc(O)c(O)c2)cc1 | 0.4 | 25 | 4 | 61* | 58*
Cc1ccc2nc(C)/c(=N\O)c(C)nc2c1 | 0.9 | -3 | 6 | 13 | 6
N#C/C(C(N)=O)=c1/ccc2c(c1)N1C3=C(CCCC3)CC3CCCCC31N=2 (stereo not drawn) | 0.1 | 52* | -33 | 91* | 11
Nc1n[nH]c(=S)n1/N=C1/C(=O)Nc2ccccc21 | 0.2 | -6 | 20 | 79* | -3
COC(=O)c1ccc2c(c1O)C(=O)c1ccccc1C2=O | 0.9 | 18 | -7 | 11 | 53*
CCOC(=O)c1c(C)oc2c1c(CN1CCN(CCO)CC1)c(O)c1ccccc12 | 0.4 | 29 | -34 | 61* | 48
Cc1cccnc1NC(=O)Cn1nc(C)c([N+](=O)[O-])c1C | 0.9 | -4 | 4 | 7 | -4
COCCC(=O)N1CCC(Oc2ccc(C(=O)NCc3nccn3C)cc2)CC1 | . | -4 | . | . | .
CC(=O)Nc1ccc(NC(=O)CSc2ccc(-c3ccco3)nn2)cc1 | 0.4 | 22 | -1 | 59* | 1
Cc1ccc(N/N=C/c2c(C)c(C#N)c(=O)n(C)c2O)cc1C | 0.3 | 3 | -26 | 69* | 30
O=C(O)CCCNc1cc(N2CCC3(CC2)OCCO3)c2noc3c2c1C(=O)c1ccccc1-3 | 0.5 | . | -10 | 50* | 39
COC(=O)c1c(-c2ccccc2)csc1N1C(=O)Nc2ccccc2N1O | 0.8 | 4 | 36* | 19 | 3
Cc1c(Cl)cccc1NC(=S)NCCc1ccc(C(F)(F)F)cc1 | 0.9 | 4 | -20 | 12 | 0
COc1ccc(S(=O)(=O)Nc2ccc(O)c(Sc3ncn[nH]3)c2)cc1 | 0.8 | -6 | 6 | 15 | 4
N#CC1(NC(=O)COC(=O)c2cc(O)c3ccccc3c2O)CCCCC1 | . | 50* | . | . | .
O=C(Cc1ccccc1)NC(Nc1cccc2ccccc12)C(Cl)(Cl)Cl (stereo not drawn) | 0.3 | 3 | -1 | 69* | 4
CCOc1cc(CNc2ccc(N3CCCC3)cc2)cc(Cl)c1OC | 0.3 | 2 | -15 | 68* | 10
COC(=O)c1c(SCc2cccc3ccccc23)nc(=O)[nH]c1C | . | 2 | . | . | .
COc1ccc(C(=O)NC(=S)NNC(=O)CNC(=O)C2CCCCC2)cc1 | 0.4 | -4 | 11 | 59* | 0
SMILES | Diaph act CS | HKDC1 inhibitor | Arbovirus inh | Diaphorase inh | G6PDH counter
C=CCN(CC=C)C(=S)NC(=O)Cc1cccc2ccccc12 | 0.7 | 1 | 56* | 25 | 4
O=C(O)/C=C/C(=O)Nc1ccc(NC(=O)c2ccccc2)c(Cl)c1 | 1 | 6 | 4 | -1 | 2
Cc1ccc(S(=O)(=O)N2[C@@H](c3ccc(C(C)(C)C)cc3)C(C(=O)O)=CC[C@H]2c2ccc3c(c2)OCO3)cc1 | . | 6 | . | . | .
OC(c1ccccc1)C1CN(Cc2ccccc2)CCC1(O)c1ccccc1 (stereo not drawn) | 1 | -5 | 33* | 1 | 3
CCOc1cc(CNc2ccc3cn[nH]c3c2)ccc1OC | 0.4 | 15 | -19 | 57* | 33
CCO[C@@H]1OC(C(=O)N2CCN(Cc3ccc4c(c3)OCO4)CC2)=C[C@H](c2cn(C(C)=O)c3ccccc23)[C@H]1CCCO | 0.4 | 3 | -13 | 56* | 18
Cc1ccc2c(c1)c1c(n2CC(O)Cn2c(C)nc3ccccc32)/C(=N\O)CCC1 (stereo not drawn) | 0.7 | -1 | -33 | 31 | -30
O=C(c1cc(COc2ccc(F)cc2Cl)on1)N1CCCCCC1 | . | 3 | . | . | .
